Source: ChEMBL document CHEMBL1128365, “S-(5'-deoxy-5'-adenosyl)-1-aminoxy-4-(methylsulfonio)-2-cyclopentene (AdoMao): an irreversible inhibitor of S-adenosylmethionine decarboxylase with potent in vitro antitrypanosomal activity” (J Med Chem, 1995)
pIC50, pKi: −log10 of the molar value. Blank lines part the entries; values can stand above or below the compound they belong to.

Legend:
HL-60 [1] = test: Polyamine levels in cultured HL60 cells on spermidine at the concentration of 50.0 uM; format: functional, Homo sapiens
Outline: (§1)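 HL60 human promyelocytic leukemia cells exposed to inhibitor for 96 h, then sonicated. AdoMet-DC activity measured by the Anton and Kutny method. Intracellular putrescine, spermidine and spermine quantified by HPLC (Danzin method). Each value is the mean of two determinations.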

HL-60 [2] = test: Polyamine levels in cultured HL60 cells on spermidine at the concentration of 1.0 uM; format: functional, Homo sapiens; outline: as §1
HL-60 [3] = test: Polyamine levels in cultured HL60 cells on S-Adenosyl-methionine decarboxylase at the concentration of 50.0 uM; format: functional, Homo sapiens; outline: as §1
HL-60 [4] = test: Polyamine levels in cultured HL60 cells on putrescine at the concentration of 1.0 uM; format: functional, Homo sapiens; outline: as §1
HL-60 [5] = test: Polyamine levels in cultured HL60 cells on spermidine at the concentration of 0.1 uM; format: functional, Homo sapiens; outline: as §1
HL-60 [6] = test: Polyamine levels in cultured HL60 cells on S-Adenosyl-methionine decarboxylase at the concentration of 100.0 uM; format: functional, Homo sapiens; outline: as §1
[7] = target: S-adenosylmethionine decarboxylase (Escherichia coli) (UniProt P0A7F6); test: Compound was evaluated for the inhibitor against Escherichia coli S-adenosyl-L-methionine decarboxylase
HL-60 [8] = test: Polyamine levels in cultured HL60 cells on putrescine at the concentration of 10.0 uM; format: functional, Homo sapiens; outline: as §1
HL-60 [9] = test: Polyamine levels in cultured HL60 cells on spermine at the concentration of 1.0 uM; format: functional, Homo sapiens; outline: as §1
HL-60 [10] = test: Polyamine levels in cultured HL60 cells on putrescine at the concentration of 0.1 uM; format: functional, Homo sapiens; outline: as §1
HL-60 [11] = test: Polyamine levels in cultured HL60 cells on S-Adenosyl-methionine decarboxylase at the concentration of 0.1 uM; format: functional, Homo sapiens; outline: as §1
HL-60 [12] = test: Polyamine levels in cultured HL60 cells on spermidine at the concentration of 10.0 uM; format: functional, Homo sapiens; outline: as §1
HL-60 [13] = test: Polyamine levels in cultured HL60 cells on spermidine at the concentration of 100.0 uM; format: functional, Homo sapiens; outline: as §1
HL-60 [14] = test: Polyamine levels in cultured HL60 cells on spermine at the concentration of 0.1 uM; format: functional, Homo sapiens; outline: as §1
HL-60 [15] = test: Polyamine levels in cultured HL60 cells on spermine at the concentration of 10.0 uM; format: functional, Homo sapiens; outline: as §1
[16] = target: T1, S-adenosylmethionine decarboxylase proenzyme (Homo sapiens) (UniProt P17707); test: (§2) Compound was evaluated for the inhibitor constant against human S-adenosyl-L-methionine decarboxylase
T1 sequence (whole entry): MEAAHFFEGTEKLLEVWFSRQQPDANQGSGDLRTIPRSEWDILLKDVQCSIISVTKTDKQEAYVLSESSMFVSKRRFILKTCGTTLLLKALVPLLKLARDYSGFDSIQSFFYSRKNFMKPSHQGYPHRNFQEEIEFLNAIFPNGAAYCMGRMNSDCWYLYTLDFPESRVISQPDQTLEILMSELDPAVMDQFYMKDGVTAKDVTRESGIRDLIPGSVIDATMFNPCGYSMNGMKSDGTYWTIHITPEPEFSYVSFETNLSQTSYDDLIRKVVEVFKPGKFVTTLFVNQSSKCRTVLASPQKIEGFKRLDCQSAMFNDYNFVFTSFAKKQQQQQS

[17] = system: Trypanosoma brucei rhodesiense; test: Compound was evaluated for the percentage inhibition of growth of uM; format: functional
HL-60 [18] = test: Polyamine levels in cultured HL60 cells on S-Adenosyl-methionine decarboxylase at the concentration of 10.0 uM; format: functional, Homo sapiens; outline: as §1
HL-60 [19] = test: Polyamine levels in cultured HL60 cells on spermine at the concentration of 50.0 uM; format: functional, Homo sapiens; outline: as §1
[20] = system: Trypanosoma brucei brucei; test: Compound was evaluated for the inhibition of growth of Trypanosoma brucei; format: functional, organism-based
Outline: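 T. brucei brucei bloodforms cultured in modified Iscove's medium, 3% CO2 in air, 37 °C, feeder layer-free. Inhibitor dissolved in medium; half the volume replaced daily with double-strength inhibitor. Growth read by daily cell counts, IC50 after 48 h. Alternatively: 24 h with inhibitor, wash, 24 h with 1.0 μCi [3H]hypoxanthine, filtration and scintillation counting. Mean of two determinations.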

HL-60 [21] = test: Polyamine levels in cultured HL60 cells on S-Adenosyl-methionine decarboxylase at the concentration of 1.0 uM; format: functional, Homo sapiens; outline: as §1
[22] = system: Trypanosoma brucei rhodesiense; test: Compound was evaluated for the inhibition of growth of brucei rhodesiense (KETRI 243).; format: functional, organism-based
[23] = target: T2, S-adenosylmethionine decarboxylase proenzyme (Homo sapiens, UniProt P17707); test: as §2
T2 sequence (P17707 whole entry): T1 sequence (whole entry)

HL-60 [24] = test: Polyamine levels in cultured HL60 cells on putrescine at the concentration of 100.0 uM; format: functional, Homo sapiens; outline: as §1
HL-60 [25] = test: Polyamine levels in cultured HL60 cells on putrescine at the concentration of 50.0 uM; format: functional, Homo sapiens; outline: as §1
HL-60 [26] = test: Polyamine levels in cultured HL60 cells on spermine at the concentration of 100.0 uM; format: functional, Homo sapiens; outline: as §1
[27] = target: T2, S-adenosylmethionine decarboxylase proenzyme; test: (§3) compound was evaluated for the inhibitor constant against human S-adenosyl-L-methionine decarboxylase
[28] = target: T1, S-adenosylmethionine decarboxylase proenzyme (Homo sapiens); test: as §3
[29] = target: S-adenosylmethionine decarboxylase (Escherichia coli) (UniProt P0A7F6); test: compound was evaluated for the inhibitor against Escherichia coli S-adenosyl-L-methionine decarboxylase.

Chain of S-adenosylmethionine decarboxylase (Escherichia coli) (P0A7F6 whole entry, looked up): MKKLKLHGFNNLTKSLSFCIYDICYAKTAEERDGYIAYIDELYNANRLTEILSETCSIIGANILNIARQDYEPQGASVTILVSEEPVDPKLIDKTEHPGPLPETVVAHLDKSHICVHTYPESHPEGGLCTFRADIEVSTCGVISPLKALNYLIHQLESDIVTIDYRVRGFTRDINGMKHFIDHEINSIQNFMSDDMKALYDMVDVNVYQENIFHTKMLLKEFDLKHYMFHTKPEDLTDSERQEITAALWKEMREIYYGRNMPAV

- kinact [7]: 0.015 min⁻¹
- kinact [16]: 0.115 min⁻¹
- pIC50 [20]: 6.05
- pIC50 [22]: 5.00
- pKi [23]: 4.71
SMILES: C[S+](C[C@H]1O[C@@H](n2cnc3c(N)ncnc32)[C@H](O)[C@@H]1O)C1C=CC(ON)C1.O=S(=O)(O)O.O=S(=O)([O-])O (stereo not given in full)
- Activity (HL-60 [1]): 11.2 nM/mg
- Activity (HL-60 [2]): 10.1 nM/mg
- Activity (HL-60 [3]): 449 pmol/h/mg
- Activity (HL-60 [4]): 0.94 nM/mg
- Activity (HL-60 [5]): 7.9 nM/mg
- Activity (HL-60 [6]): 489 pmol/h/mg
- Activity (HL-60 [8]): 0.71 nM/mg
- Activity (HL-60 [9]): 38.1 nM/mg
- Activity (HL-60 [10]): 0.71 nM/mg
- Activity (HL-60 [11]): 355 pmol/h/mg
- Activity (HL-60 [12]): 8.4 nM/mg
- Activity (HL-60 [13]): 16.1 nM/mg
- Activity (HL-60 [14]): 30.4 nM/mg
- Activity (HL-60 [15]): 31.6 nM/mg
- Inhibition [17]: 49%
- Activity (HL-60 [18]): 293 pmol/h/mg
- Activity (HL-60 [19]): 28 nM/mg
- Activity (HL-60 [21]): 347 pmol/h/mg
- Activity (HL-60 [24]): 0.94 nM/mg
- Activity (HL-60 [25]): 0.79 nM/mg
- Activity (HL-60 [26]): 27 nM/mg

- pKi [27]: 4.67
- kinact [28]: 0.079 min⁻¹
- pIC50 [20]: 5.00
- kinact [29]: 0.025 min⁻¹
SMILES: C[S+](C[C@H]1O[C@@H](n2cnc3c(N)ncnc32)[C@H](O)[C@@H]1O)[C@H]1C=C[C@H](ON)C1 (stereo not given in full)
